pIC50: −log10 of the molar value.
How the values were obtained:
OVCAR-3 = assay: Antiproliferative activity against human OVCAR-3 cells; format: functional, cell-based
[1] = Antiproliferative activity against human LTEP-A2 cells assessed as viable cells at 25 uM after 24 hrs by trypan blue exclusion assay; format: functional; conditions: LTEP-A2, 24 h, read-out: Activity
Outline: (§1)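 Suspension-grown LTEP-A2 cells in RPMI 1640 with 20% heat-inactivated bovine serum, penicillin and streptomycin. Exponentially growing cells were added at 400 000 cells/mL to medium with 6.25–50 µM compound. Trypan blue-excluding cells were counted at 3, 24, 48 and 72 h relative to controls. IC50 was interpolated from 24 h dose-response curves. Three independent experiments, mean ± SD.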

LTEP-A2 = assay: Antiproliferative activity against human LTEP-A2 cells by trypan blue exclusion assay; format: functional, cell-based; outline: as §1
[2] = Antiproliferative activity against human LTEP-A2 cells assessed as viable cells at 12.5 uM after 24 hrs by trypan blue exclusion assay; format: functional; conditions: LTEP-A2, 24 h, read-out: Activity; outline: as §1
[3] = Antiproliferative activity against human LTEP-A2 cells after 24 hrs by trypan blue exclusion assay; format: functional, cell-based; conditions: LTEP-A2, 24 h; outline: as §1
[4] = Antiproliferative activity against human LS 174T cells; format: functional, cell-based; conditions: LS174T
DU-145 = assay: Antiproliferative activity against human DU145 cells assessed as viable cells after 24 hrs; conditions: DU-145, 24 h
Jurkat = assay: Antiproliferative activity against human lymphoblastoid cells using annexin-V FITC and PI staining by flow cytometry

| Compound | pIC50 (OVCAR-3) | viability at 25 µM [1] | Activity (LTEP-A2) | viability at 12.5 µM [2] | pIC50 [3] | pIC50 [4] | pIC50 (DU-145) | pIC50 (Jurkat) |
| --- | --- | --- | --- | --- | --- | --- | --- | --- |
| S=C=NCCc1ccccc1 [PHENETHYLISOTHIOCYANATE] | 4.63 | 81% | Dose-dependent effect | 12% | 4.70 | 5.15 |  |  |
| C[S+]([O-])CCCCN=C=S (stereo not given) [SULFORAPHANE] |  |  |  |  | 5.20 | 4.02 | 5.00 | 5.42 |
